This note sets out measurements from ChEMBL document CHEMBL1151831, “Acylated iridoids with cytotoxicity from Valeriana jatamansi” (J Nat Prod, 2009).

Molecules are shown by their SMILES. A value given as a limit tells only on which side of the number the result lay.

Common to all, as to type: functional, cell-based
One test concerns A549. Kind of test: Cytotoxicity against human A549 cells after 24 hrs by MTT assay. As to conditions: A549, 24 h. In outline:
(§1)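 Human cancer lines from ATCC, seeded at 3000 cells per well and exposed 24 h later to a range of concentrations for 24 h. MTT was then added, plates were incubated a further 24 h, and viability was read as absorbance at 570 nm. IC50 values were calculated from the readings.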
(In general: Formazan colour is commonly taken as a measure of viable cells.)

The next test relates to HCT-8. Kind of test: Cytotoxicity against human HCT8 cells after 24 hrs by MTT assay. As to conditions: HCT-8, 24 h. The method in brief:
as §1

In the next test the test system is Bel-7402. The test can be described thus: Cytotoxicity against human Bel7402 cells after 24 hrs by MTT assay. As to conditions: Bel-7402, 24 h. In outline:
as §1

Test [1] in a line: Cytotoxicity against human PC3M cells after 24 hrs by MTT assay. As to conditions: PC-3M. The method in brief: as §1

What is called IC50 is the concentration that gives 50% inhibition. A higher IC50 goes with a need for much substance. On to `CC(=O)O[C@H]1C[C@]2(O)C(COC(=O)C(OC(=O)CC(C)C)C(C)C)=CO[C@@H](OC(=O)CC(C)C)[C@@H]2[C@@]1(O)COC(=O)CC(C)C` (stereo partly specified) [JATAMANVALTRATE B], for which the IC50 in the test on A549 was greater than 10 µM; with HCT-8 it was 6.2 µM; in the test on Bel-7402, greater than 10 µM; in test [1], 3.9 µM.
For the compound `CC(=O)OCC1=CO[C@@H](OC(=O)CC(C)C)[C@H]2C1=C[C@H](OC(=O)CC(C)C)[C@]2(O)COC(C)=O`, the IC50 in the test on A549 is 8.6 µM; with HCT-8 it was greater than 10 µM; with Bel-7402, greater than 10 µM; in test [1], greater than 10 µM.
Regarding `CC(=O)OCC1=CO[C@@H](OC(=O)CC(C)C)[C@H]2C1=C[C@H](O)[C@]2(O)COC(=O)CC(C)C` [JATAMANVALTRATE J], the IC50 in the test with A549 was greater than 10 µM; with HCT-8, greater than 10 µM; in the test with Bel-7402 it was greater than 10 µM; in test [1], 5.8 µM.
In the case of `CC(=O)OCC1=CO[C@@H](OC(=O)CC(C)C)[C@H]2C1=C[C@H](OC(=O)CC(C)C)[C@]21CO1` [VALTRATE], the IC50 was found to be 3.7 µM in the test on A549, 1.8 µM with HCT-8, 6.1 µM in the test with Bel-7402 and 1.6 µM in test [1].
As for `CC(=O)OC[C@]1(O)[C@H]2[C@H](OC(=O)CC(C)C)OC=C(COC(=O)CC(C)C)[C@H]2C[C@@H]1O` [JATAMANVALTRATE G], the IC50 is greater than 10 µM with A549, greater than 10 µM in the test with HCT-8, 5.9 µM in the test with Bel-7402 and 5.6 µM in test [1].
For the compound `CC(=O)OCC1=CO[C@@H](OC(=O)CC(C)C)[C@H]2C1=C[C@H](OC(=O)CC(C)(C)OC(C)=O)[C@]21CO1` [ACEVALTRATE], the IC50 turned out to be 2.9 µM with A549, 1 µM in the test on HCT-8, 1.7 µM in the test on Bel-7402 and 1.4 µM in test [1].
For the compound `CC(=O)O[C@H]1C[C@]2(O)C(COC(=O)C(OC(=O)CC(C)C)C(C)C)=CO[C@@H](OC(=O)CC(C)C)[C@@H]2[C@@]1(O)COC(=O)CC(C)(C)OC(C)=O` (stereo partly specified) [JATAMANVALTRATE A], the IC50 with A549 was greater than 10 µM; with HCT-8, greater than 10 µM; with Bel-7402, greater than 10 µM; in test [1] it was 5.3 µM.
In the case of `CC(=O)O[C@H]1C[C@@H]2C(COC(=O)CC(C)C)=CO[C@@H](OC(=O)CC(C)C)[C@@H]2[C@@]1(O)COC(=O)CC(C)(C)OC(C)=O` [JATAMANVALTRATE F], the IC50 is greater than 10 µM with A549, greater than 10 µM with HCT-8, 8.8 µM with Bel-7402 and 4.3 µM in test [1].
For the compound `CC(=O)O[C@H]1C[C@@H]2C(COC(=O)CC(C)C)=CO[C@@H](OC(=O)CC(C)C)[C@@H]2[C@@]12CO2` [DIDROVALTRATE], the IC50 with A549 was greater than 10 µM; in the test with HCT-8 it was 6.6 µM; in the test on Bel-7402 it was 7.5 µM; in test [1] it was 3.8 µM.
As for `CCOCC1=CO[C@@H](OC(=O)CC(C)C)[C@@H]2[C@@]3(CO3)[C@@H](OC(C)=O)C[C@]12O` [JATAMANVALTRATE M], the IC50 in the test with A549 was greater than 10 µM; in the test on HCT-8, greater than 10 µM; in the test with Bel-7402, greater than 10 µM; in test [1], 6.3 µM.
Regarding `CC(=O)OCC1=CO[C@@H](OC(=O)CC(C)C)[C@H]2C1=C[C@H](OC(=O)CC(C)C)[C@]2(O)CO` [JATAMANVALTRATE K], the IC50 in the test with A549 was greater than 10 µM; in the test on HCT-8, greater than 10 µM; with Bel-7402 it was 7.1 µM; in test [1], 5 µM.
In the case of `CC(=O)O[C@H]1C[C@]2(O)C(COC(=O)C(OC(=O)CC(C)C)C(C)C)=CO[C@@H](OC(=O)CC(C)C)[C@@H]2[C@@]1(O)COC(=O)C(OC(=O)CC(C)C)C(C)C` (stereo partly specified) [VALERIOTETRATE A], the IC50 is greater than 10 µM in the test on A549, 8.2 µM in the test on HCT-8, 9.9 µM in the test with Bel-7402 and 3.1 µM in test [1].
With `CC(=O)OC[C@]1(O)[C@H]2[C@H](OC(=O)CC(C)C)OC=C(COC(=O)CC(C)C)[C@H]2C[C@@H]1OC(C)=O` [DIDROVALTRATE ACETOXY HYDRIN], the IC50 in the test with A549 came to 3 µM; with HCT-8, 2.6 µM; with Bel-7402 it was 4.4 µM; in test [1], 1.6 µM.
For `CC(=O)OC[C@@]1(O)[C@@H](OC(C)=O)C[C@]2(O)C(COC(=O)C(OC(=O)CC(C)C)C(C)C)=CO[C@@H](OC(=O)CC(C)C)[C@H]12` (stereo partly specified) [JATAMANVALTRATE C], the IC50 (in the test with A549; with HCT-8; in the test on Bel-7402; in test [1]) was greater than 10 µM throughout.
For `CC(=O)O[C@H]1C[C@]2(O)C(COC(=O)C(OC(=O)CC(C)C)C(C)C)=CO[C@@H](OC(=O)CC(C)C)[C@@H]2[C@@]1(O)COC(=O)c1ccccc1O` (stereo partly specified) [JATAMANVALTRATE D], the IC50 with A549 was greater than 10 µM; in the test on HCT-8, 4.5 µM; in the test on Bel-7402 it was 9.7 µM; in test [1], 3.8 µM.
On to `CC(=O)O[C@H]1C(=O)[C@@]2(C)[C@H]([C@H](OC(=O)c3ccccc3)[C@]3(O)C[C@H](OC(=O)[C@H](O)[C@@H](NC(=O)c4ccccc4)c4ccccc4)C(C)=C1C3(C)C)[C@]1(OC(C)=O)CO[C@@H]1C[C@@H]2O` [PACLITAXEL], for which the IC50 with A549 stood at 0.0052 µM; in the test on Bel-7402 it was 0.095 µM; in test [1], 0.027 µM.
Turning to `COC[C@@]1(O)[C@@H](OC(C)=O)C[C@]2(O)C(COC(=O)C(OC(=O)CC(C)C)C(C)C)=CO[C@@H](OC(=O)CC(C)C)[C@H]12` (stereo partly specified) [JATAMANVALTRATE E], the IC50 in the test with A549 is greater than 10 µM; with HCT-8, 9.7 µM; in the test with Bel-7402, 8.5 µM; in test [1] it was greater than 10 µM.
As to `CC(=O)O[C@H]1C[C@@H]2C(COC(=O)CC(C)C)=CO[C@@H](OC(=O)CC(C)C)[C@@H]2[C@@]1(O)CO` [JATAMANVALTRATE H], the IC50 in the test on A549 was greater than 10 µM; in the test with HCT-8, greater than 10 µM; in the test on Bel-7402 it was greater than 10 µM; in test [1], 5.2 µM.
On to `CC(=O)OC[C@]1(O)[C@H]2[C@H](OC(=O)CC(C)C)OC=C(COC(=O)C(OC(=O)CC(C)C)C(C)C)[C@@]2(O)C[C@@H]1O` (stereo partly specified) [VALERIOTRIATE B], for which the IC50 with A549 was greater than 10 µM; with HCT-8, greater than 10 µM; in the test with Bel-7402, greater than 10 µM; in test [1], 3.9 µM.
For `CC(=O)O[C@H]1C[C@]2(O)C(COC(=O)C(OC(=O)CC(C)C)C(C)C)=CO[C@@H](OC(=O)CC(C)C)[C@@H]2[C@@]12CO2` (stereo partly specified), the IC50 in the test on A549 amounted to 7.4 µM; in the test on HCT-8, 2.5 µM; in the test on Bel-7402 it was 4 µM; in test [1], 1.9 µM.
The like results for `CC(=O)O[C@H]1C=C2C(COC(=O)CC(C)C)=CO[C@@H](OC(=O)CC(C)C)[C@@H]2[C@@]1(O)COC(=O)c1ccccc1O` [JATAMANVALTRATE I] were, in that order, greater than 10 µM, 9.7 µM, greater than 10 µM and 3.9 µM.
The corresponding values for `CC(=O)O[C@H]1C[C@]2(O)C(COC(=O)CC(C)C)=CO[C@@H](OC(=O)CC(C)C)[C@@H]2[C@@]12CO2` are 7 µM, 1.5 µM, 2.3 µM and 2.2 µM.
The like results for `CC(C)CC(=O)OC(C(=O)OCC1=CO[C@@H](OC(=O)CC(C)C)[C@@H]2[C@@]3(CO3)[C@@H](O)C[C@]12O)C(C)C` (stereo partly specified) [JATAMANVALTRATE L] were, in that order, greater than 10 µM, greater than 10 µM, 7.6 µM and 3.4 µM.
